Measurements reported in ChEMBL document CHEMBL3044709, “Antimicrobial furostanol saponins from the seeds of Capsicum annuum L. var. acuminatum” (2002).
Converted amounts (≈) assume the structure as drawn.

What was measured:
Format in all cases: functional
[1] = test system: Aspergillus flavus; assay: Antimicrobial activity against Aspergillus flavus ATCC 11655 after 48 hr by agar dilution method; conditions: ATCC 11655, 48 h
How it was run: (§1)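 Fungi tested by agar dilution in malt agar. Serial 2-fold sample dilutions (0.5 mL) were mixed with 9.5 mL medium and plated, then streaked with the organism. Incubation at 28 °C for 36 and 48 h. MIC is the lowest tested concentration without growth.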

[2] = test system: Bacillus subtilis; assay: Antimicrobial activity against Bacillus subtilis DSM 345 after 48 hr by agar dilution method; conditions: DSM 345, 48 h
How it was run: (§2)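 Agar dilution on standard plate count agar: 0.5 mL of a 2-fold serial dilution of sample mixed into 9.5 mL medium, poured into Petri dishes, organism streaked on the surface. Incubated at 28 °C (36 and 48 h). MIC is the lowest tested concentration with no visible growth.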

[3] = test system: Hanseniaspora uvarum; assay: Antimicrobial activity against Hanseniaspora uvarum CBS 314 after 48 hr by agar dilution method; conditions: CBS 314, 48 h
How it was run: (§3)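 Yeast peptone dextrose agar plates, each holding a 2-fold serial dilution of sample (0.5 mL into 9.5 mL medium). Yeast streaked onto the plates and incubated at 28 °C, read at 36 and 48 h. MIC is the lowest concentration tested showing no growth.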

[4] = test system: Saccharomyces cerevisiae; assay: Antimicrobial activity against Saccharomyces cerevisiae Diproval 404 after 48 hr by agar dilution method; conditions: Diproval 404, 48 h; how it was run: as §3
[5] = test system: Saccharomyces cerevisiae; assay: Antimicrobial activity against Saccharomyces cerevisiae Diproval 6073 after 48 hr by agar dilution method; conditions: Diproval 6073, 48 h; how it was run: as §3
[6] = test system: Escherichia coli; assay: Antimicrobial activity against Escherichia coli DSM 682 after 48 hr by agar dilution method; conditions: DSM 682, 48 h; how it was run: as §2
[7] = test system: Micrococcus luteus; assay: Antimicrobial activity against Micrococcus luteus DSM 348 after 48 hr by agar dilution method; conditions: DSM 348, 48 h; how it was run: as §2
[8] = test system: Bacillus cereus; assay: Antimicrobial activity against Bacillus cereus DSM 345 after 48 hr by agar dilution method; conditions: DSM 345, 48 h; how it was run: as §2
[9] = test system: Hanseniaspora vineae; assay: Antimicrobial activity against Hanseniaspora vineae CBS 2171 after 48 hr by agar dilution method; conditions: CBS 2171, 48 h; how it was run: as §3
[10] = test system: Rhizopus arrhizus; assay: Antimicrobial activity against Rhizopus oryzae ATCC 56536 after 48 hr by agar dilution method; conditions: ATCC 56536, 48 h; how it was run: as §1
[11] = test system: Saccharomycodes ludwigii; assay: Antimicrobial activity against Saccharomycodes ludwigii Diproval 120 after 48 hr by agar dilution method; conditions: Diproval 120, 48 h; how it was run: as §3
[12] = test system: Saccharomyces cerevisiae; assay: Antimicrobial activity against Saccharomyces cerevisiae Diproval 9109 after 48 hr by agar dilution method; conditions: Diproval 9109, 48 h; how it was run: as §3
[13] = test system: Lactiplantibacillus plantarum; assay: Antimicrobial activity against Lactobacillus plantarum DSM 20174 after 48 hr by agar dilution method; conditions: DSM 20174, 48 h; how it was run: as §2
[14] = test system: Candida albicans; assay: Antimicrobial activity against Candida albicans CBS 562 after 48 hr by agar dilution method; conditions: CBS 562, 48 h; how it was run: as §3
[15] = test system: Lacticaseibacillus rhamnosus; assay: Antimicrobial activity against Lactobacillus rhamnosus DSM 20021 after 48 hr by agar dilution method; conditions: DSM 20021, 48 h; how it was run: as §2
[16] = test system: Lacticaseibacillus casei; assay: Antimicrobial activity against Lactobacillus casei DSM 20011 after 48 hr by agar dilution method; conditions: DSM 20011, 48 h; how it was run: as §2
[17] = test system: Escherichia coli; assay: Antimicrobial activity against Escherichia coli ATCC 35346 after 48 hr by agar dilution method; conditions: ATCC 35346, 48 h; how it was run: as §2
[18] = test system: Aspergillus fumigatus; assay: Antimicrobial activity against Aspergillus fumigatus ATCC 1028 after 48 hr by agar dilution method; conditions: ATCC 1028, 48 h; how it was run: as §1
[19] = test system: Hanseniaspora uvarum; assay: Antimicrobial activity against Hanseniaspora uvarum AP23 after 48 hr by agar dilution method; conditions: Distaam AP23, 48 h; how it was run: as §3
[20] = test system: Setophoma terrestris; assay: Antimicrobial activity against Setophoma terrestris ATCC 11321 after 48 hr by agar dilution method; conditions: ATCC 11321, 48 h; how it was run: as §1
[21] = test system: Hanseniaspora osmophila; assay: Antimicrobial activity against Hanseniaspora osmophila CBS 313 after 48 hr by agar dilution method; conditions: CBS 313, 48 h; how it was run: as §3
[22] = test system: Staphylococcus epidermidis; assay: Antimicrobial activity against Staphylococcus epidermidis DSM 1798 after 48 hr by agar dilution method; conditions: DSM 1798, 48 h; how it was run: as §2
[23] = test system: Stutzerimonas stutzeri; assay: Antimicrobial activity against Pseudomonas stutzeri ATCC 962 after 48 hr by agar dilution method; conditions: ATCC 962, 48 h; how it was run: as §2
[24] = test system: Hanseniaspora guilliermondii; assay: Antimicrobial activity against Hanseniaspora guilliermondii CBS 465 after 48 hr by agar dilution method; conditions: CBS 465, 48 h; how it was run: as §3
[25] = test system: Bacillus licheniformis; assay: Antimicrobial activity against Bacillus licheniformis DSM 13=ATCC 14580 after 48 hr by agar dilution method; conditions: DSM 13 = ATCC 14580, 48 h; how it was run: as §2
[26] = test system: Aspergillus niger; assay: Antimicrobial activity against Aspergillus niger ATCC 1040 after 48 hr by agar dilution method; conditions: ATCC 1040, 48 h; how it was run: as §1
[27] = test system: Limosilactobacillus fermentum; assay: Antimicrobial activity against Lactobacillus fermentum DSM 20052 after 48 hr by agar dilution method; conditions: DSM 20052, 48 h; how it was run: as §2
[28] = test system: Pseudomonas aeruginosa; assay: Antimicrobial activity against Pseudomonas aeruginosa DSM 1117 after 48 hr by agar dilution method; conditions: DSM 1117, 48 h; how it was run: as §2
[29] = test system: Saccharomyces cerevisiae; assay: Antimicrobial activity against Saccharomyces cerevisiae Diproval 8167 after 48 hr by agar dilution method; conditions: Diproval 8167, 48 h; how it was run: as §3
[30] = test system: Penicillium expansum; assay: Antimicrobial activity against Penicillium expansum ATCC 7861 after 48 hr by agar dilution method; conditions: ATCC 7861, 48 h; how it was run: as §1
[31] = test system: Trichoderma viride; assay: Antimicrobial activity against Hypocrea rufa ATCC 28020 after 48 hr by agar dilution method; conditions: ATCC 28020, 48 h; how it was run: as §1
[32] = test system: Schizosaccharomyces pombe; assay: Antimicrobial activity against Schizosaccharomyces pombe Diproval 106 after 48 hr by agar dilution method; conditions: Diproval 106, 48 h; how it was run: as §3
[33] = test system: Enterococcus faecalis; assay: Antimicrobial activity against Enterococcus faecalis DSM 2570 after 48 hr by agar dilution method; conditions: DSM 2570, 48 h; how it was run: as §2
[34] = test system: Staphylococcus aureus; assay: Antimicrobial activity against Staphylococcus aureus subsp. aureus DSM 346 after 48 hr by agar dilution method; conditions: DSM 346, 48 h; how it was run: as §2
[35] = test system: Saccharomyces cerevisiae; assay: Antimicrobial activity against Saccharomyces cerevisiae Diproval 7070 after 48 hr by agar dilution method; conditions: Diproval 7070, 48 h; how it was run: as §3
[36] = test system: Saccharomyces cerevisiae; assay: Antimicrobial activity against Saccharomyces cerevisiae Diproval 2439 after 48 hr by agar dilution method; conditions: Diproval 2439, 48 h; how it was run: as §3

| MIC [1] [mg/L] | MIC [2] [mg/L] | MIC [3] [mg/L] | MIC [4] [mg/L] | MIC [5] [mg/L] | MIC [6] [mg/L] | MIC [7] [mg/L] | MIC [8] [mg/L] | MIC [9] [mg/L] | MIC [10] [mg/L] | MIC [11] [mg/L] | MIC [12] [mg/L] | MIC [14] [mg/L] | MIC [15] [mg/L] | MIC [16] [mg/L] | MIC [17] [mg/L] | MIC [18] [mg/L] | MIC [19] [mg/L] | MIC [20] [mg/L] | Structure (SMILES) | MIC [13] [mg/L] | further results |
| --- | --- | --- | --- | --- | --- | --- | --- | --- | --- | --- | --- | --- | --- | --- | --- | --- | --- | --- | --- | --- | --- |
| > 1000 | > 1000 | 25 (≈ 17.4 µM) | 50 (≈ 34.8 µM) | 50 (≈ 34.8 µM) | 1000 (≈ 697 µM) | > 1000 | 1000 (≈ 697 µM) | 50 (≈ 34.8 µM) | 125 (≈ 87.1 µM) | 50 (≈ 34.8 µM) | 50 (≈ 34.8 µM) | 25 (≈ 17.4 µM) | 1000 (≈ 697 µM) | 1000 (≈ 697 µM) | 1000 (≈ 697 µM) | > 1000 | 25 (≈ 17.4 µM) | 125 (≈ 87.1 µM) | C=C(CCC1(OC)O[C@H]2C[C@H]3[C@@H]4CC[C@H]5C[C@@H](O[C@@H]6O[C@H](CO)[C@H](O[C@@H]7O[C@H](CO)[C@@H](O)[C@H](O[C@@H]8O[C@H](CO)[C@@H](O)[C@H](O)[C@H]8O)[C@H]7O[C@@H]7O[C@H](CO)[C@@H](O)[C@H](O[C@@H]8O[C@H](CO)[C@@H](O)[C@H](O)[C@H]8O)[C@H]7O)[C@H](O)[C@H]6O)[C@H](O)C[C@]5(C)[C@H]4CC[C@]3(C)[C@H]2[C@@H]1C)CO[C@@H]1O[C@H](CO)[C@@H](O)[C@H](O)[C@H]1O (some centres not stated) [Capsicoside E] | 1000 (≈ 697 µM) | MIC [21]: 100 mg/L (≈ 69.7 µM); MIC [22]: > 1000 mg/L; MIC [23]: > 1000 mg/L; MIC [24]: 50 mg/L (≈ 34.8 µM); MIC [25]: > 1000 mg/L; MIC [26]: > 1000 mg/L; MIC [27]: 1000 mg/L (≈ 697 µM); MIC [28]: > 1000 mg/L; MIC [29]: 50 mg/L (≈ 34.8 µM); MIC [30]: 1000 mg/L (≈ 697 µM); MIC [31]: 500 mg/L (≈ 348 µM); MIC [32]: 100 mg/L (≈ 69.7 µM); MIC [33]: > 1000 mg/L; MIC [34]: > 1000 mg/L; MIC [35]: 50 mg/L (≈ 34.8 µM); MIC [36]: 50 mg/L (≈ 34.8 µM) |
| > 1000 | > 1000 | 25 (≈ 17.4 µM) | 50 (≈ 34.8 µM) | 50 (≈ 34.8 µM) | 1000 (≈ 696 µM) | > 1000 | 1000 (≈ 696 µM) | 25 (≈ 17.4 µM) | 125 (≈ 87 µM) | 50 (≈ 34.8 µM) | 50 (≈ 34.8 µM) | 50 (≈ 34.8 µM) | 1000 (≈ 696 µM) | 1000 (≈ 696 µM) | 1000 (≈ 696 µM) | > 1000 | 50 (≈ 34.8 µM) | 125 (≈ 87 µM) | COC1(CC[C@@H](C)CO[C@@H]2O[C@H](CO)[C@@H](O)[C@H](O)[C@H]2O)O[C@H]2C[C@H]3[C@@H]4CC[C@H]5C[C@@H](O[C@@H]6O[C@H](CO)[C@H](O[C@@H]7O[C@H](CO)[C@@H](O)[C@H](O[C@@H]8O[C@H](CO)[C@@H](O)[C@H](O)[C@H]8O)[C@H]7O[C@@H]7O[C@H](CO)[C@@H](O)[C@H](O[C@@H]8O[C@H](CO)[C@@H](O)[C@H](O)[C@H]8O)[C@H]7O)[C@H](O)[C@H]6O)[C@H](O)C[C@]5(C)[C@H]4CC[C@]3(C)[C@H]2[C@@H]1C (some centres not stated) [O-METHYLCAPSICOSIDE A] | 1000 (≈ 696 µM) | MIC [21]: 50 mg/L (≈ 34.8 µM); MIC [22]: > 1000 mg/L; MIC [23]: > 1000 mg/L; MIC [24]: 25 mg/L (≈ 17.4 µM); MIC [25]: > 1000 mg/L; MIC [26]: > 1000 mg/L; MIC [27]: 1000 mg/L (≈ 696 µM); MIC [28]: > 1000 mg/L; MIC [29]: 50 mg/L (≈ 34.8 µM); MIC [30]: 1000 mg/L (≈ 696 µM); MIC [31]: 250 mg/L (≈ 174 µM); MIC [32]: 50 mg/L (≈ 34.8 µM); MIC [33]: > 1000 mg/L; MIC [34]: > 1000 mg/L; MIC [35]: 50 mg/L (≈ 34.8 µM); MIC [36]: 50 mg/L (≈ 34.8 µM) |
